Laboratory results published in ChEMBL document CHEMBL1145471, “Small molecule regulators of autophagy identified by an image-based high-throughput screen” (Proc Natl Acad Sci U S A, 2007).
Activity calls are given as the source filed them. No cut-off for these calls is given here.

Assays:
H4 [1] = experiment: Increase in long-lived protein degradation in human H4 cells after 1 hr relative to control; type: functional; design: concentration or dose not given beside the values
H4 [2] = experiment: Increase in light chain 3-GFP+ autophagosome vesicle number per cell in human H4 cells at 6.1 uM after 24 hrs by high throughput fluorescence microscopy relative to control; type: functional
Method in brief: (§1)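 H4 cells stably expressing LC3-GFP, kept in DMEM/10% FBS at 37°C, 5% CO2, were seeded in 96-well plates and exposed to compound for 24 h. Cells were then fixed in 4% paraformaldehyde and stained with 3 μg/ml DAPI. Automated fluorescence microscopy scored the number, size and intensity of LC3-GFP spots. Values are percent of DMSO wells, in triplicate, mean ± SD. Rapamycin served as positive control.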

H4 [3] = experiment: Effect on FYVE-RFP+ vesicle intensity per cell in human H4 cells after 4 hrs relative to control; type: functional; design: concentration or dose not given beside the values
Method in brief: (§2)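 H4 cells stably expressing FYVE-RFP (H4-FYVE), grown in DMEM with 10% FBS, penicillin/streptomycin and 2 mM L-glutamine at 37°C, 5% CO2, seeded in 96-well plates and exposed to compound. Fixed in 4% paraformaldehyde, nuclei stained with 3 μg/ml DAPI, FYVE-RFP+ vesicles quantified by high-throughput fluorescence microscopy against DMSO control. Triplicate wells, mean ± SD.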

H4 [4] = experiment: Increase in light chain 3-GFP+ autophagosome vesicle area per cell in human H4 cells at 6.1 uM after 24 hrs by high throughput fluorescence microscopy relative to control; type: functional
Method in brief: (§3)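 H4 cells stably expressing LC3-GFP, seeded in 96-well plates and exposed to compound for 24 h; fixed in 4% paraformaldehyde, nuclei stained with 3 μg/ml DAPI. Automated fluorescence microscopy scored number, size and intensity of LC3-GFP spots; values expressed relative to DMSO-treated wells, rapamycin positive control. Triplicate wells, mean ± SD; experiments repeated three times.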

H4 [5] = experiment: Effect on FYVE-RFP+ vesicle intensity per cell in human H4 cells after 2 hrs relative to control; type: functional; design: concentration or dose not given beside the values; method in brief: as §2
H4 [6] = experiment: Effect on FYVE-RFP+ vesicle intensity per cell in human H4 cells after 8 hrs relative to control; type: functional; design: concentration or dose not given beside the values; method in brief: as §2
H4 [7] = experiment: Increase in long-lived protein degradation in human H4 cells after 4 hrs relative to control; type: functional; design: concentration or dose not given beside the values
H4 [8] = experiment: Induction of light chain 3-GFP level in human H4 cells at 6.1 uM after 24 hrs by high throughput fluorescence microscopy relative to control; type: functional; method in brief: as §1
H4 [9] = experiment: Increase in light chain 3-GFP+ autophagosome vesicle intensity per cell in human H4 cells at 6.1 uM after 24 hrs by high throughput fluorescence microscopy relative to control; type: functional; method in brief: as §3
H4 [10] = experiment: Increase in long-lived protein degradation in human H4 cells after 24 hrs relative to control; type: functional; design: concentration or dose not given beside the values
H4 [11] = experiment: Increase in long-lived protein degradation in human H4 cells after 2 hrs relative to control; type: functional; design: concentration or dose not given beside the values
H4 [12] = experiment: Increase in light chain 3-GFP+ autophagosome vesicle number per cell in human H4 cells at 7.0 uM after 24 hrs by high throughput fluorescence microscopy relative to control; type: functional
Method in brief: (§4)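 H4 cells stably expressing LC3-GFP were grown in DMEM with 10% FBS and 2 mM L-glutamine at 37°C, 5% CO2. They were exposed to each compound for 24 h, with DMSO as negative and rapamycin as positive control. Cells were then fixed in 4% paraformaldehyde and stained with 3 μg/ml DAPI. High-throughput fluorescence imaging scored LC3-GFP spot number, size and intensity, expressed relative to DMSO. Mean ± SD of triplicates; experiments repeated three times.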

H4 [13] = experiment: Increase in light chain 3-GFP+ autophagosome vesicle intensity per cell in human H4 cells at 7.0 uM after 24 hrs by high throughput fluorescence microscopy relative to control; type: functional; method in brief: as §4
H4 [14] = experiment: Increase in light chain 3-GFP+ autophagosome vesicle area per cell in human H4 cells at 7.0 uM after 24 hrs by high throughput fluorescence microscopy relative to control; type: functional
Method in brief: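 H4 cells stably expressing LC3-GFP, seeded in 96-well plates and exposed to compound for 24 h; screening concentrations were 3–12 μM, with rapamycin 0.22 μM and bafilomycin A1 0.40 μM. Cells fixed in 4% paraformaldehyde and stained with 3 μg/ml DAPI. Number, size and intensity of LC3-GFP spots measured by high-throughput fluorescence microscopy and expressed as percent of DMSO-treated wells. Rapamycin was the positive control. Triplicate wells, mean ± SD; experiments repeated three times.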

H4 [15] = experiment: Induction of light chain 3-GFP level in human H4 cells at 7.0 uM after 24 hrs by high throughput fluorescence microscopy relative to control; type: functional
Method in brief: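 H4 cells stably expressing LC3-GFP, grown in DMEM with 10% FBS, penicillin/streptomycin and 2 mM L-glutamine at 37°C, 5% CO2. Cells were seeded in 96-well plates and exposed to library compounds at 3–12 μM for 24 h, then fixed in 4% paraformaldehyde and stained with 3 μg/ml DAPI. LC3-GFP spot number, size and intensity were measured by high-throughput fluorescence microscopy and expressed relative to DMSO. Triplicates, mean ± SD.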

H4 [16] = experiment: Increase in FYVE-RFP+ vesicle intensity per cell in human H4 cells after 8 hrs relative to control; type: functional; design: concentration or dose not given beside the values; method in brief: as §2
H4 [17] = experiment: Induction of light chain 3-GFP level in human H4 cells at 3.9 uM after 24 hrs by high throughput fluorescence microscopy relative to control; type: functional; method in brief: as §1
H4 [18] = experiment: Increase in FYVE-RFP+ vesicle intensity per cell in human H4 cells after 4 hrs relative to control; type: functional; design: concentration or dose not given beside the values; method in brief: as §2
H4 [19] = experiment: Increase in light chain 3-GFP+ autophagosome vesicle intensity per cell in human H4 cells at 3.9 uM after 24 hrs by high throughput fluorescence microscopy relative to control; type: functional; method in brief: as §3
H4 [20] = experiment: Increase in ratio of light chain 3 subunit 2 to light chain 3 subunit 1 in human H4 cells at 3.9 uM after 4 hrs by Western blot; type: functional, cell-based
Method in brief: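 H4 cells were exposed to compound for 4 h, then lysed. Lysates were blotted with anti-LC3 antibody, with actin as loading control, and the LC3II/LC3I band ratio was taken.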

H4 [21] = experiment: Reduction of poly(Q) level in human H4 cells expressing EGFP-Q79-HA after 24 hrs; type: functional, cell-based
Method in brief: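 H4 cells were transiently transfected with an EGFP-Q79-HA expression vector. The medium was replaced 6 h after transfection and compounds were added. Poly(Q) was detected with anti-HA antibody.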

H4 [22] = experiment: Increase in light chain 3-GFP+ autophagosome vesicle area per cell in human H4 cells at 3.9 uM after 24 hrs by high throughput fluorescence microscopy relative to control; type: functional; method in brief: as §3
[23] = target: Serine/threonine-protein kinase mTOR (Homo sapiens, UniProt P42345); experiment: Effect on mTOR phosphorylation in human H4 cells at 3.9 uM after 4 hrs; type: cell-based
Method in brief: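 H4 cells treated with compound for 4 h; lysates analysed by Western blot using anti-phospho/non-phospho mTOR antibody, with actin as loading control; rapamycin used for comparison. Cells grown in DMEM with 10% FBS, penicillin/streptomycin, 2 mM L-glutamine at 37°C, 5% CO2.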

H4 [24] = experiment: Increase in FYVE-RFP+ vesicle intensity per cell in human H4 cells after 2 hrs relative to control; type: functional; design: concentration or dose not given beside the values; method in brief: as §2
H4 [25] = experiment: Increase in light chain 3-GFP+ autophagosome vesicle number per cell in human H4 cells at 3.9 uM after 24 hrs by high throughput fluorescence microscopy relative to control; type: functional; method in brief: as §1

Structure (SMILES): CC1=C2C[C@H]3[C@@H](CC=C4C[C@@H](O)CC[C@@]43C)[C@@H]2CC[C@]12O[C@@H]1C[C@H](C)CN[C@H]1[C@H]2C [CYCLOPAMINE]
- Activity (H4 [1]): 91.74%
- Activity (H4 [2]): 313.88%
- Activity (H4 [3]): 75.21%
- Activity (H4 [4]): 511.72%
- Activity (H4 [5]): 108.75%
- Activity (H4 [6]): 96.38%
- Activity (H4 [7]): 109.69%
- Activity (H4 [8]): 110.76%
- Activity (H4 [9]): 1564.12%
- Activity (H4 [10]): 103.97%
- Activity (H4 [11]): 111.02%

Structure (SMILES): COC(=O)C1=C(C)NC(C)=C([N+](=O)[O-])C1c1ccccc1C(F)(F)F (stereo unspecified)
- Activity (H4 [1]): 104.43%
- Activity (H4 [3]): 57.79%
- Activity (H4 [5]): 110.18%
- Activity (H4 [12]): 146.82%
- Activity (H4 [6]): 79.7%
- Activity (H4 [7]): 115.35%
- Activity (H4 [13]): 181.32%
- Activity (H4 [10]): 102.15%
- Activity (H4 [11]): 115.5%
- Activity (H4 [14]): 165.46%
- Activity (H4 [15]): 134.45%

Structure (SMILES): C=C(C)[C@H]1O[C@H]2CC[C@@]3(C)[C@@](O)(CC[C@H]4[C@@H]5OC(C)(C)[C@H]6C[C@@H]7C(=C)Cc8c(Cl)cc9[nH]c(c5c9c8[C@@]76O)[C@@]43C)[C@@]23O[C@H]3[C@H]1O [PENITREM A]
- Activity (H4 [1]): 92.88%
- Activity (H4 [16]): 72.71%
- Activity (H4 [17]): 93.08%
- Activity (H4 [7]): 132.13%
- Activity (H4 [18]): 87.41%
- Activity (H4 [19]): 166.85%
- Activity (H4 [20]): Active
- Activity (H4 [21]): Dose-dependent effect
- Activity (H4 [10]): 141.83%
- Activity (H4 [22]): 163.15%
- Activity (H4 [11]): 126.09%
- Activity [23]: inactive
- Activity (H4 [24]): 121.4%
- Activity (H4 [25]): 146.36%
